HKDC1 inh: HKDC1 (human) hexokinase inhibition | 340,000 tested, 0.16% active | Q2TB90 | recombinant HKDC1, G6PDH/diaphorase resazurin coupled fluorescence | inhibition, % at 20 µM | AID 493160;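 active = inhibition above about 35% when tested at 20 µM, limit read from the data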;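 also: plate controls were DMSO wells with enzyme for no effect and DMSO wells lacking enzyme for full effect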
Target sequence (Q2TB90 whole entry, looked up): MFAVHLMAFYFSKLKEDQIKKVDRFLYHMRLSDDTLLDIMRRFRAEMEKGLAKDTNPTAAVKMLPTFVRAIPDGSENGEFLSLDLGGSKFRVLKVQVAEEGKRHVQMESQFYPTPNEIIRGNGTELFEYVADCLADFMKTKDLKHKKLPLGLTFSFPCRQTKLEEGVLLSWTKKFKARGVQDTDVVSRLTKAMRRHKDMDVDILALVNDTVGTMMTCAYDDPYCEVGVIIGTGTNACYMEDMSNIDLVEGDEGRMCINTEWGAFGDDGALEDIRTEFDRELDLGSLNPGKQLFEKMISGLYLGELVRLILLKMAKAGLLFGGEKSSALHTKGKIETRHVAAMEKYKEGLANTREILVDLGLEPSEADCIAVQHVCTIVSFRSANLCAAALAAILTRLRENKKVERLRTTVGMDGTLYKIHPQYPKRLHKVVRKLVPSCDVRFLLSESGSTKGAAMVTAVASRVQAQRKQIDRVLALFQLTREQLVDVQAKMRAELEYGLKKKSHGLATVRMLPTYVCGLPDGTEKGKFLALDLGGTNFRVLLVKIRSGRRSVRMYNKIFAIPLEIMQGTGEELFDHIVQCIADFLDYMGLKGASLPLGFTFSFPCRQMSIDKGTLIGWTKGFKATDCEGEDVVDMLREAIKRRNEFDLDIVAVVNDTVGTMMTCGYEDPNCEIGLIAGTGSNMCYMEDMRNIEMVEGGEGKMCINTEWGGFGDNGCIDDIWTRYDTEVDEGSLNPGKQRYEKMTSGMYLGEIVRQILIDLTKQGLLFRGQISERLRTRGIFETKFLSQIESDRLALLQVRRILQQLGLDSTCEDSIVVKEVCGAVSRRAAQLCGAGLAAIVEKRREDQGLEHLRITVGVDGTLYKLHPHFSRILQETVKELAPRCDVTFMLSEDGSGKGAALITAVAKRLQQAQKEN
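Test system: HK5 enzyme. Quantity: 5 µg/mL HK5 final. Reagent: glucose and ATP substrates. Schedule: 90 min reaction incubation at room temperature, dark. Technique: resazurin-to-resorufin fluorescence via G6PDH and diaphorase coupling, 525/613 nm. Control set: DMSO wells with and without enzyme mix.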
DNMT1 inh: DNMT1 (human) enzyme inhibition; inhibition (reported as % activation of signal), % at 10 µM; DNMT1 molecular beacon, Hinp1I cleavage, fluorescence; P26358; 360,000 tested, 0.83% active; in the data active = inhibition above about 50%
Scp1 inh: Scp-1 (human) phosphatase inhibition | Recombinant Scp1, phosphopeptide, malachite green phosphate absorbance | inhibition, % at 20 µM | 340,000 tested, 0.88% active | AID 493091;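 active = inhibition above about 50% at 20 µM, limit read from the data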;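 also: plate controls were DMSO wells with enzyme for no effect and wells lacking enzyme for full effect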
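Test system: SCP-1 catalytic domain; Buffer or medium: Acidic Tris acetate buffer with magnesium and detergent; Also added: Phosphorylated 17-residue peptide substrate; Compound: single 20 µM dose, 1% DMSO; Schedule: enzyme reaction 45 min at room temperature, colour 5 min, stabilisation 30 min; Signal: Phosphate-binding colour reagent, absorbance read at 630 nm.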
SUMO1-SIM PPI: modulators of human SUMO1-mediated protein-protein interactions; inhibition, % at 20 µM; SUMO1 binding to a labelled peptide, TR-FRET, 1 h; AID 602429; 360,000 tested, 0.33% active; in the data active = inhibition above about 37%
STEP block: STEP (human) phosphatase inhibition | P54829 | recombinant STEP, OMFP fluorogenic substrate, fluorescence | inhibition, % at 20 µM | 360,000 tested, 0.25% active;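 active = inhibition at 20 µM, scaled per plate between control wells, above about 37%, limit read from the data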;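 also: 0% = DMSO with enzyme and substrate and 100% = substrate only without enzyme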
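Also added – OMFP at 25 µM · Test system – STEP tyrosine phosphatase · Technique – FITC-channel fluorescence of OMFP product · Schedule – 20 min at room temperature, dark · Evaluation – control-normalized % inhibition with plate pattern correction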
LMPTP inh: blocks human LMPTP phosphatase | recombinant LMPTP-A, OMFP fluorogenic substrate, fluorescence intensity | inhibition, % at 20 µM | P24666 | 360,000 tested, 0.22% active | AID 651560;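 active = compounds that cut the enzyme signal by at least half of the control window in the single-dose screen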;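 also: plate controls were DMSO wells with enzyme plus substrate for no effect and substrate without enzyme for full effect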
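Test system: LMPTP-A, protein tyrosine phosphatase of low molecular weight; Input: 0.625 nM enzyme; Incubation: 50 min dark incubation at room temperature; Signal: endpoint fluorescence intensity from OMFP dephosphorylation; Read-out basis: % inhibition versus control wells.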
Beacon interf DR: shows spectral interference in the DNMT1 beacon assay; shares compounds with DNMT1 inh; molecular beacon fluorescence, spectral interference counter-screen; IC50, µM; 200 tested, under 10 active; call rule not given here
DNMT1 inh conf: confirmation of human DNMT1 inhibitors | AID 602385 | 2,300 tested, 8% active | DNMT1 molecular beacon HinP1I cleavage, fluorescence | shares compounds with DNMT1 inh | inhibition, % at 10 µM;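 active = average inhibition of at least 30% in the single-concentration confirmation test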
Beacon interf: shows spectral interference in the DNMT1 beacon assay; shares compounds with DNMT1 inh; DNMT1 molecular beacon spectral interference counterscreen, fluorescence 485/520; activation (fluorescence interference), % at 10 µM; 2,300 tested, 1% active; AID 602387;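 active = activation of at least 30% at 10 µM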;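 also: DNMT1 catalytic domain with a HinP1I cleavage step and a FAM/dabcyl DNA beacon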
Active calls of the source: *; nt = no result given. Most compounds without a hit are left out; they make up all but 1.8% or so of the library.

SMILES	HKDC1 inh	DNMT1 inh	Scp1 inh	SUMO1-SIM PPI	STEP block	LMPTP inh	DNMT1 inh conf	Beacon interf	others
COc1ccc(C(C(=O)NC2CCCC2)N(C(=O)c2snc(-c3ccc(F)cc3)c2N)c2ccccc2)cc1 (centres undefined)	-15.5	57.8*	-2.4	1.8	-0.8	-3.9	2.8	3.8
O=C(O)CSc1cc(C(=O)c2ccccc2O)cn2c(=O)c3c4c(sc3nc12)CCCC4	25.0	73.4*	66.0*	35.4	95.5*	34.2	60.6*	0.1	Beacon interf DR=>99
Cc1ccc(-c2cc(-c3ccco3)c(C#N)c(=O)[nH]2)cc1	11.2	57.9*	22.1	-0.3	4.4	49.1*	-0.1	-2.3
CN(C)S(=O)(=O)Oc1ccsc1C(=O)Nc1ccc(Cl)c(Cl)c1	-0.9	-6.3	-13.9	-9.6	-1.1	3.2	nt	nt
O=C(O)c1ccc(-n2cccc2/C=C2/NC(=O)N(c3cccc(Cl)c3)C2=O)cc1	9.5	94.3*	77.2*	-2.3	43.2*	47.2	83.8*	-3.6	Beacon interf DR=>99
C=CCSC1=N/C(=C\C=C\c2ccco2)C(=O)S1	5.9	97.3*	53.4*	20.9	4.2	36.4	2.6	-2.5
COC(=O)c1c(NC(=O)C(=O)NCCCN2CCOCC2)sc2c1CC(C)(C)OC2	-0.7	-1.0	3.8	-3.6	0.4	-0.2	nt	nt
COc1ccc(/C=C2/SC(=S)N(Cc3ccccc3)C2=O)cc1O	4.4	-7.1	-10.0	-5.6	-1.6	3.0	nt	nt
Cn1nc([N+](=O)[O-])c2c(-c3nc4ccccc4s3)c(N)n(C3CCCCC3)c2c1=O	11.2	62.5*	5.7	-7.6	10.5	3.0	1.2	5.2
O=C(NCCCc1ccccc1)C1CC(=O)N(c2ccc3c(c2)OCCO3)C1 (centres undefined)	-10.4	-7.5	-2.4	2.0	1.6	1.5	nt	nt
CCCc1nc2cc(C)c(Br)c(C)n2c1Cc1ccccc1OC	nt	nt	nt	1.4	nt	2.7	nt	nt
CC(C)[C@@H]1Cc2[nH]c(=S)[nH]c(=O)c2[C@H](CCc2ccccc2)O1	nt	nt	nt	2.8	nt	-1.7	nt	nt
Cc1c(NS(=O)(=O)c2cccc(C(=O)NCc3ccco3)c2)c(=O)n(-c2ccccc2)n1C	0.9	78.0*	39.5	0.1	4.3	-4.3	2.1	2.7
CC(C)(C)c1ccc2c(c1)C(=O)c1ccccc1C2=O	-2.6	4.5	-9.6	-19.0	-0.3	1.5	nt	nt
COc1cc(C(=O)c2nccc3cc(OC)c(OC)cc23)c([N+](=O)[O-])cc1OC	8.3	58.3*	-7.1	8.7	2.9	3.0	-0.1	-1.7
O=c1[nH]nnc2c1sc1nc(N3CCOCC3)c3c(c12)CCCC3	24.6	94.6*	-2.5	-0.6	0.2	-13.8	6.6	9.9
Cc1ccccc1NC(=S)NCC1CCC(CNC(=S)Nc2ccccc2C)CC1 (centres undefined)	-1.4	-0.3	-4.3	-0.9	1.4	0.5	nt	nt
O=C(/C=C/c1ccc(Br)o1)NC(c1ccccc1)c1ccccc1	4.7	3.9	0.6	-4.5	-3.0	2.6	nt	nt
O=C(NCc1ccccc1)C(c1ccc(F)cc1)N(C(=O)c1csnn1)c1ccccc1 (centres undefined)	-5.9	1.5	-0.6	0.1	-1.5	0.4	nt	nt
CCOc1ccccc1-c1cncc(NC)n1	nt	3.4	nt	-9.0	-3.0	-0.2	nt	nt
COc1ccc(NC(=O)N(C)C[C@@H]2OCc3cn(nn3)CCCC(=O)N([C@@H](C)CO)C[C@H]2C)cc1	nt	62.6*	nt	2.7	3.0	-1.7	3.4	2.8
O=C(COc1ccc(Cl)cc1Cl)Nc1ccc(C(=O)Nc2ccccc2C(=O)O)cc1	15.7	83.7*	30.0	40.5*	10.7	13.7	17.9	5.1
O=C(CSc1ccc2ccccc2n1)Nc1nsc(-c2ccc(Cl)cc2)n1	18.1	76.6*	0.1	43.1*	13.7	55.9*	1.1	-2.9
O=C(CCN1C(=O)/C(=C/c2ccco2)SC1=S)Nc1ccc(C(=O)O)c(O)c1	14.5	81.3*	65.5*	46.8*	48.0*	22.3	4.4	-0.1
N#Cc1ccccc1S(=O)(=O)NC(=O)[C@H]1O[C@@H](n2cnc3c(N)ncnc32)[C@H](O)[C@@H]1O	nt	83.5*	nt	2.5	-0.6	-2.0	4.5	-0.7
SMILES	HKDC1 inh	DNMT1 inh	Scp1 inh	SUMO1-SIM PPI	STEP block	LMPTP inh	DNMT1 inh conf	Beacon interf	others
O=C(O)c1cc(-c2ccc(/C=C3\NC(=O)N(c4ccc(Cl)cc4)C3=O)o2)ccc1Cl	2.6	98.8*	74.0*	28.6	39.0	2.4	20.8	-1.5
CCOc1ccc(Br)cc1C(=O)N/N=C/c1ccccn1	-7.5	1.2	-6.0	-12.9	-1.7	-1.1	nt	nt
COc1ccc(C(=O)N2CCc3ccc(NC(=O)c4ccccn4)cc3C2)cc1F	-0.7	-1.3	-3.4	-3.0	-0.1	1.3	nt	nt
O=C1/C(=C/c2ccc(S(=O)(=O)O)cc2S(=O)(=O)O)CCc2ccccc21	nt	nt	nt	-5.6	nt	-1.5	nt	nt
COc1ccc(-c2cc3c(=O)n(CC(=O)Nc4cccc(Cl)c4)nc(C)n3n2)cc1	-2.7	12.4	5.8	-21.2	-2.2	-3.2	nt	nt
O=C(NCCCC1CCCC1)C1CCC(=O)N(Cc2cccc(C(F)(F)F)c2)C1 (centres undefined)	4.9	-1.0	-9.2	-3.2	-0.4	2.2	nt	nt
CCc1nc(Nc2ccncc2)c2oc3ccccc3c2n1	-4.8	50.9*	-1.1	0.9	-2.1	-0.3	21.3	4.9
C=CCn1c(SCc2nc3ccccc3c(=O)[nH]2)nc2sc3c(c2c1=O)CCCC3	-6.9	nt	-10.6	nt	nt	nt	nt	nt
Cc1cccc(C(=O)NCCCNC(=O)c2cccc(C)c2)c1	-3.1	2.5	-9.1	-9.8	-3.3	-3.0	nt	nt
COc1ccc2oc(=O)c(C(=O)NCc3ccccc3)cc2c1	-3.8	51.3*	-5.0	-41.0	-2.0	0.3	4.8	1.6
COc1ccc(NC(=O)N2CCCC(CCC(=O)N(C)CCc3ccccn3)C2)cc1 (centres undefined)	5.5	0.2	-6.9	-0.7	1.9	-0.3	nt	nt
COc1ccc(-c2ccc(C#N)c(SCC(=O)Nc3sc4c(c3C#N)CCC4)n2)cc1OC	4.4	60.6*	-1.3	1.9	1.2	-0.8	-2.6	-4.3
Cc1ccc(NC(=O)CC2C(=O)N(Cc3ccccc3)C(=S)N2NC(=O)c2ccccc2)c(C)c1 (centres undefined)	-2.4	80.7*	2.7	0.2	0.1	2.2	5.7	10.5
Nc1c(C(=O)N/N=C/c2ccc(OCc3ccccc3)cc2)cnn1-c1ccccc1	0.1	50.9*	4.8	19.2	13.2	50.5*	0.9	4.0

Bioassay records as filed in PubChem BioAssay.
